The structures appear in SMILES notation. pEC50, pIC50: −log10 of the molar value. Numbered stars: 1 amine (or outer) side, 2 acyl side, 3 side chain; on linkers, the order of the positions; unused ones are H or OH. Bridge positions count the residues as written; N and C are the ends. Square brackets hold non-standard residues; d marks the D form. Peptide text beside a SMILES is read from it. NGly(3-aminopropyl) = O=C(CN(CCCN[*:3])[*:1])[*:2]; N(2-Aminoethyl)Gly = O=C(CN(CCN[*:3])[*:1])[*:2]; Adipoyl = O=C(CCCCC(=O)[*:2])[*:1]; Suc = O=C(CCC(=O)[*:2])[*:1]

Data set [1] has as its target Melanocortin receptor 4 (Mus musculus) (UniProt P56450). Briefly: Stimulation of mouse MC4R expressed in HEK293 cells relative to NDP-MSH. It is filed as cell-based. In short, it runs like this:
(§1)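 HEK-293 cells stably expressing each melanocortin receptor were transfected with a CRE/β-galactosidase reporter. At 48 h post-transfection, cells were stimulated for 6 h with peptide (10^-4 to 10^-12 M) or 10^-4 M forskolin in DMEM containing 0.1 mg/mL BSA and 0.1 mM IBMX. Lysates were read with ONPG at OD 405 and normalized to protein (OD 595) and to forskolin response. Efficacy is expressed relative to NDP-MSH maximal stimulation.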

For another data set, the target named is Melanocortin receptor 5 (Mus musculus, UniProt P41149). Kind of data set: Agonist activity at mouse MC5R expressed in HEK293 cells. It is filed as functional, cell-based. In short, it runs like this: as §1
Data set [2] has as its target Melanocortin receptor 4 (Homo sapiens, UniProt P32245). Briefly: Displacement of [125I]NDP-alpha-MSH from MC4R.
For data set [3], the target named is Melanocortin receptor 3 (Mus musculus) (UniProt P33033). Briefly: Stimulation of mouse MC3R expressed in HEK293 cells relative to NDP-MSH. It is filed as cell-based. In short, it runs like this: as §1
Data set [4] deals with Melanocortin receptor 5 (Mus musculus) (UniProt P41149). Briefly: Stimulation of mouse MC5R expressed in HEK293 cells relative to NDP-MSH. In kind it is cell-based. In short, it runs like this: as §1
The target in data set [5] is Melanocyte-stimulating hormone receptor (Mus musculus, UniProt Q01727). Kind of data set: Agonist activity at mouse MC1R expressed in HEK293 cells. In kind it is functional, cell-based. A digest of the protocol: as §1
The next data set addresses Melanocortin receptor 3 (Mus musculus, UniProt P33033). Kind of data set: Agonist activity at mouse MC3R expressed in HEK293 cells. It is filed as functional, cell-based. A digest of the protocol: as §1
The target of data set [6] is Melanocyte-stimulating hormone receptor (Mus musculus) (UniProt Q01727). Briefly: Stimulation of mouse MC1R expressed in HEK293 cells relative to NDP-MSH. It is filed as cell-based. In short, it runs like this:
as §1

Data set [7] concerns the target Melanocortin receptor 4 (Mus musculus, UniProt P56450). Briefly: Agonist activity at mouse MC4R expressed in HEK293 cells. It is filed as functional, cell-based. A digest of the protocol: as §1
Data set [8] can be described thus: Permeability across human Caco-2 cells. It is filed as ADME, cell-based. A digest of the protocol:
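Caco-2 cells (passage 60–66) were seeded on 0.4 µm polycarbonate inserts and used 21–23 days later at stable TEER (300–500 Ωcm²). After 30 min buffer pre-incubation at 37 °C with shaking, compound was added apically.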
On the technique in general: Caco-2 cells form a polarised layer with tight junctions and transporters.

A further data set relates to Rattus norvegicus. Briefly: Bioavailability in Wistar rat plasma at 1 mg/kg, iv and 10 mg/kg, po. In kind it is ADME, organism-based. The following applies: in vivo. In short, it runs like this:
(§2)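 Conscious male Wistar rats with a jugular vein cannula implanted 24 h beforehand received peptide dissolved in water, as an iv bolus of 1 mg/kg (n = 5) or orally at 10 mg/kg (n = 2). Heparinized blood was sampled at several times up to 24 h. Plasma was separated at 4 °C, stored at -70 °C and analysed by HPLC-MS. Parameters came from noncompartmental analysis.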

Data set [9] deals with Mus musculus. Briefly: Reduction of food consumption in ICR:Hsd (CD1) mouse at 0.5 mg/kg, po after 1 hr relative to control. Set-up: scale not given: the % may be the effect or the level left. In kind it is functional. A digest of the protocol:
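Male ICR:Hsd (CD-1) mice, 7–8 weeks old and individually caged, were fasted 16 h and then gavaged once (5 mL/kg) with peptide at 100 µg/ml or with water vehicle (n = 24). Fixed food portions were given immediately and reweighed at 1, 2, 3, 4 and 5 h. Results are mean ± SEM, analysed by RM ANOVA with Tukey's test.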

The nature of data set [10]: Biodistribution in rat brain at 10 mg/kg, po after 8 hrs. It is filed as ADME, organism-based. Set-up: dose 10 mg/kg, route oral. The following applies: read-out: Drug uptake. In short, it runs like this:
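Rats were dosed at 10 mg/kg, iv or po. Brain was collected 8 h after dosing and extracted by a single protein precipitation (90% acetonitrile/10% formic acid, then 50 mM ammonium formate). Peptide was quantified by validated LC-MS/MS and expressed as […] tissue.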

Data set [11] relates to Mus musculus. Kind of data set: Effect on weight gain in ICR:Hsd (CD1) mouse at 0.5 mg/kg/day, po after 12 days relative to control. It is filed as functional. In short, it runs like this:
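Mice (n = 9) were weighed daily, then given a daily oral gavage (5 mL/kg) of peptide at 100 µg/ml or water vehicle. Weight change from day 0 was expressed as mean ± SEM and compared with controls by Student's t-test.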

The nature of data set [12]: Cmax in Wistar rat plasma at 10 mg/kg, po. It is filed as ADME, organism-based. Further details: dose 10 mg/kg, route oral. A digest of the protocol: as §2
Data set [13] is described as follows: Elimination half life in rat. In kind it is ADME, tissue-based. To be noted: plasma. In short, it runs like this: as §2
Data set [14] can be described thus: Volume of distribution at steady state in Wistar rat plasma at 1 mg/kg, iv and 10 mg/kg, po. It is filed as ADME, organism-based. To be noted: read-out: Vdss. In short, it runs like this: as §2
A short description of data set [15]: Tmax in Wistar rat plasma at 10 mg/kg, po. It is filed as ADME, organism-based. Set-up: dose 10 mg/kg, route oral. A digest of the protocol: as §2
Data set [16] is described as follows: AUC in Wistar rat plasma at 1 mg/kg, iv and 10 mg/kg, po. It is filed as ADME, organism-based. In short, it runs like this: as §2
The nature of data set [17]: Tmax in Wistar rat plasma at 1 mg/kg, iv. In kind it is ADME, organism-based. Set-up: dose 1 mg/kg, route intravenous. A digest of the protocol:
as §2

The nature of data set [18]: Cmax in Wistar rat plasma at 1 mg/kg, iv. Set-up: dose 1 mg/kg, route intravenous. In kind it is ADME, organism-based. In short, it runs like this: as §2
Data set [19] in a line: Half life in Wistar rat plasma at 1 mg/kg, iv and 10 mg/kg, po. It is filed as ADME, organism-based. In short, it runs like this: as §2

Chain of Melanocortin receptor 5 (Mus musculus) (P41149 whole entry): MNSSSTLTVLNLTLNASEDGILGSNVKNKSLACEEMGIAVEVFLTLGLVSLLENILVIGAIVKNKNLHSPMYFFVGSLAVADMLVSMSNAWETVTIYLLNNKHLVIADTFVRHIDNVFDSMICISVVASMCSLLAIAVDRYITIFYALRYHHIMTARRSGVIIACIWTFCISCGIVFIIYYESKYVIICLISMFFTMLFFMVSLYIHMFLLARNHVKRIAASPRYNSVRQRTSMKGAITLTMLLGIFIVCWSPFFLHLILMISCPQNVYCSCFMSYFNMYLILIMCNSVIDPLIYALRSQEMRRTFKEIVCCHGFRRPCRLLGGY
Chain of Melanocortin receptor 5 (P41149 whole entry): as above
Chain of Melanocortin receptor 3 (P33033 whole entry): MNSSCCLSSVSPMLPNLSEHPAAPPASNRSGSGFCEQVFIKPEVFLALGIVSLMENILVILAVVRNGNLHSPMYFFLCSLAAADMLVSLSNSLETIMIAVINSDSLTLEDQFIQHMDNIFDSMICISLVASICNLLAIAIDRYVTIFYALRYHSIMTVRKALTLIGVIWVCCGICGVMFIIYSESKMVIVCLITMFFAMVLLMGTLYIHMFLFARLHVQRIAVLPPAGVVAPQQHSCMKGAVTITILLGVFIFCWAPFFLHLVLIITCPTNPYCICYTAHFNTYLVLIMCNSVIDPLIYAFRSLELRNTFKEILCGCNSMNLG
Chain of Melanocortin receptor 3 (Mus musculus) (P33033 whole entry): as above
Chain of Melanocyte-stimulating hormone receptor (Q01727 whole entry): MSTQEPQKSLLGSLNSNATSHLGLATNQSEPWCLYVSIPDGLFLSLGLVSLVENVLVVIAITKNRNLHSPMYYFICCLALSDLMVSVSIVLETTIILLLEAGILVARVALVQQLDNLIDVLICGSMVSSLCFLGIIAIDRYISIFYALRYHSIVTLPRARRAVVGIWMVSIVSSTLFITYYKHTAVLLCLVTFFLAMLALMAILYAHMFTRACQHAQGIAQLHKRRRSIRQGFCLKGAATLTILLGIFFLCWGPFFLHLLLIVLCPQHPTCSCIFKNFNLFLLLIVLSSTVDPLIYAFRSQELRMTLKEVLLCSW
Chain of Melanocyte-stimulating hormone receptor (Mus musculus) (Q01727 whole entry, looked up): as the sequence (Q01727 whole entry) above
Chain of Melanocortin receptor 4 (Mus musculus, UniProt P56450) (P56450 whole entry): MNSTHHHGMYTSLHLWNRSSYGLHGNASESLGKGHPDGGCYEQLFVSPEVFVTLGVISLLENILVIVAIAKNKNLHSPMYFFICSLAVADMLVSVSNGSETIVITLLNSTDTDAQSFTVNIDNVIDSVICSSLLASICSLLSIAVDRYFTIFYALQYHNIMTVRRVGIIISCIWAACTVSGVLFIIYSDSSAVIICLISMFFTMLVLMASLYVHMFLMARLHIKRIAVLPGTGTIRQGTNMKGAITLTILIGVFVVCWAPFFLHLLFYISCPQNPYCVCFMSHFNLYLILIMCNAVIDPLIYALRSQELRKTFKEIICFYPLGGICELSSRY
Chain of Melanocortin receptor 4 (Mus musculus) (P56450 whole entry): as above
Chain of Melanocortin receptor 4 (Homo sapiens, UniProt P32245) (P32245 whole entry): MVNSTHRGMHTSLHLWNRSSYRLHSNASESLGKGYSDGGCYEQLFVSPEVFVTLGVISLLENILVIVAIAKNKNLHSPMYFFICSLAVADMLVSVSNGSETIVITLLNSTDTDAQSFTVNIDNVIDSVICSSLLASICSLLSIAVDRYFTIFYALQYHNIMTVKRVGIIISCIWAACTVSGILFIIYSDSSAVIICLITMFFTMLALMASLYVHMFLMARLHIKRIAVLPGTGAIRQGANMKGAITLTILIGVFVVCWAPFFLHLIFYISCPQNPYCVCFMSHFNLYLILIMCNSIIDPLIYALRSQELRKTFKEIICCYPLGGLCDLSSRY

As a reminder, the pEC50 is −log10 of the EC50, conventionally taken in molar units. For orientation: pIC50 means the IC50 on a negative log10 scale, so that one unit is a factor of ten. For the compound `N=C(N)NCCC[C@@H]1NC(=O)[C@@H](Cc2ccccc2)NC(=O)[C@H](Cc2ccccc2)NC(=O)c2ccccc2C(=O)NCCN(CC(N)=O)C(=O)[C@H](Cc2c[nH]c3ccccc23)NC1=O`, the Efficacy in [1], in data set [3], in [4] and in data set [6] was 100% in each case. In addition, the pEC50 on Melanocortin receptor 5 is 6.41; in data set [5] it was 6.26; on Melanocortin receptor 3, 4.69; on Melanocortin receptor 4 [7], 6.82. In addition, the pIC50 on Melanocortin receptor 4 [2] is 7.00.
The term Papp denotes the rate of passage across a membrane or cell layer, normalised by area and donor concentration. In the case of `CC(C)NCC(O)COc1cccc2ccccc12` (stereo not given) [PROPRANOLOL], the Papp in [8] was found to be 250 nm/s.
Broadly, the Cmax is the highest concentration seen after dosing. As a reminder, the half-life is how long it takes for the measured level to halve. What is called Tmax is the time at which the peak concentration occurs. As usually defined, the AUC is concentration integrated over time. Regarding `N=C(N)NCCC[C@@H]1NC(=O)[C@@H](Cc2ccccc2)NC(=O)[C@H](Cc2ccccc2)NC(=O)CCC(=O)NCCN(CC(N)=O)C(=O)[C@H](Cc2c[nH]c3ccccc23)NC1=O` (F[dF]RW[N(2-Aminoethyl)Gly]-NH2; linker N-5 via Suc), the F in the data set on Rattus norvegicus is 8.5%. Also, the Activity in the data set with Mus musculus [9] was 46%; with Mus musculus [11] it was 2.8%. Further, the concentration at 8 h in data set [10] turned out to be 4700 ng/g. In addition, the Papp in data set [8] turned out to be 178 nm/s. The Efficacy in [1], in data set [3], in data set [4] and in data set [6] was 100% in each case. For the same compound, the pEC50 is 8.15 on Melanocortin receptor 5, 7.19 in [5], 6.11 on Melanocortin receptor 3 and 8.40 on Melanocortin receptor 4 [7]. In addition, the Cmax worked out at 0.202 µg/mL in data set [12] and 0.977 µg/mL in data set [18]. The half-life in [13] was 100 min; in [19], above 105 min. In [14], the Vd amounted to 2.1 L/kg. Also, the Tmax in data set [15] was 37 min; in data set [17], 5 min. For the same compound, the AUC in data set [16] was 0.416 µg·h/mL.
As for `N=C(N)NCCC[C@@H]1NC(=O)[C@@H](Cc2ccccc2)NC(=O)[C@H](Cc2ccccc2)NC(=O)CCCCC(=O)NCCCN(CC(N)=O)C(=O)[C@H](Cc2c[nH]c3ccccc23)NC1=O` (F[dF]RW[NGly(3-aminopropyl)]-NH2; linker N-5 via Adipoyl), the Papp in data set [8] turned out to be 190 nm/s. Further, the Efficacy in [1], in data set [3], in data set [4] and in data set [6] was 100% each time. The pEC50 is 7.59 at Melanocortin receptor 5, 6.62 in data set [5], 5.11 at Melanocortin receptor 3 and 8.30 on Melanocortin receptor 4 [7].
In the case of `N=C(N)NCCC[C@H](NC(=O)[C@H](Cc1c[nH]c2ccccc12)NC(=O)CN)C(=O)N[C@H](Cc1ccccc1)C(=O)N[C@@H](Cc1ccccc1)C(=O)O`, the Papp in [8] was 120 nm/s.
In data set [8], `OC[C@@H](O)[C@@H](O)[C@H](O)[C@H](O)CO` [MANNITOL] yielded a Papp of 20.5 nm/s.
`N=C(N)NCCC[C@@H]1NC(=O)[C@@H](Cc2ccccc2)NC(=O)[C@H](Cc2ccccc2)NC(=O)CCC(=O)NCCCN(CC(N)=O)C(=O)[C@H](Cc2c[nH]c3ccccc23)NC1=O` (F[dF]RW[NGly(3-aminopropyl)]-NH2; linker N-5 via Suc) had a Papp in [8] of 188 nm/s. Further, the Efficacy in data set [1], in data set [3], in [4] and in data set [6] was 100% throughout. For the same compound, the pEC50 at Melanocortin receptor 5 is 8.70; in [5], 7.55; at Melanocortin receptor 3, 5.90; on Melanocortin receptor 4 [7] it was 8.40.
With `N=C(N)NCCC[C@@H]1NC(=O)[C@@H](Cc2ccccc2)NC(=O)[C@H](Cc2ccccc2)NC(=O)CCCC(=O)NCCN(CC(N)=O)C(=O)[C@H](Cc2c[nH]c3ccccc23)NC1=O`, the apparent permeability coefficient (Papp) in [8] was 210 nm/s. The Efficacy in data set [1], in data set [3], in [4] and in data set [6] was 100% in each case. Also, the pEC50 on Melanocortin receptor 5 was 7.70; in [5] it was 6.92; on Melanocortin receptor 3, 5.84; on Melanocortin receptor 4 [7] it was 7.74.

Source of the values: ChEMBL document CHEMBL1143862, “Backbone cyclic peptidomimetic melanocortin-4 receptor agonist as a novel orally administrated drug lead for treating obesity” (J Med Chem, 2008).
